A word on the pIC50: it is the IC50 on a negative log10 scale, so that one unit is a factor of ten. As usually defined, the inhibition in vivo is the relative decrease from the control value, in per cent. As usually defined, the IC50 is the concentration that inhibits the measured activity by half. The AUC is the area under the concentration-time curve, a measure of exposure. A word on the Kp: it is the ratio of the level in a tissue or fluid to that in plasma or blood.

The values below come from ChEMBL document CHEMBL1158621, “Tricyclic sulfones as orally active gamma-secretase inhibitors: synthesis and structure-activity relationship studies” (Bioorg Med Chem Lett, 2010).

Data set [1] is described as follows: Inhibition of gamma-secretase-mediated cleavage of human APP Swedish and London mutation expressed in HEK293 cell membrane. It is filed as cell-based.
Data set [2] can be described thus: Inhibition of gamma-secretase-mediated cleavage of human APP Swedish and London mutation expressed in HEK293 cells assessed as reduction in amyloid beta42 production after 4 hrs by ECL technology. It is filed as cell-based.
The nature of data set [3]: Inhibition of gamma-secretase-mediated cleavage of human APP Swedish and London mutation expressed in HEK293 cells assessed as reduction in amyloid beta40 production after 4 hrs by ECL technology. Format: cell-based. Put shortly:
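HEK293 cells expressing human APP with Swedish and London mutations were given fresh medium and incubated with inhibitor for 4 h. Ab40 was measured in 10 microliters of conditioned medium by ECL. Values are means of n = 2.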

Data set [4] concerns Mus musculus. Kind of data set: Reduction of amyloid beta40 level in non-transgenic mouse plasma at 10 mg/kg, po after 3 hrs. Format: functional.
Data set [5] deals with Mus musculus. Nature of the data set: Reduction of amyloid beta40 level in non-transgenic mouse brain at 10 mg/kg, po after 3 hrs. It is filed as functional.
Data set [6] is described as follows: Permeability across human Caco-2 cells. It is filed as ADME, cell-based. Conditions: read-out: permeability.
A short description of data set [7]: Binding affinity to p-glycoprotein.
Data set [8] deals with Cytochrome P450 3A4 (Homo sapiens, UniProt P08684). Kind of data set: Inhibition of CYP3A4 preincubated for 30 mins. It is filed as ADME. Put shortly: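 CYP3A4 inhibition was determined after the compound was pre-incubated for 30 min.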
Cytochrome P450 3A4, sequence (P08684 whole entry): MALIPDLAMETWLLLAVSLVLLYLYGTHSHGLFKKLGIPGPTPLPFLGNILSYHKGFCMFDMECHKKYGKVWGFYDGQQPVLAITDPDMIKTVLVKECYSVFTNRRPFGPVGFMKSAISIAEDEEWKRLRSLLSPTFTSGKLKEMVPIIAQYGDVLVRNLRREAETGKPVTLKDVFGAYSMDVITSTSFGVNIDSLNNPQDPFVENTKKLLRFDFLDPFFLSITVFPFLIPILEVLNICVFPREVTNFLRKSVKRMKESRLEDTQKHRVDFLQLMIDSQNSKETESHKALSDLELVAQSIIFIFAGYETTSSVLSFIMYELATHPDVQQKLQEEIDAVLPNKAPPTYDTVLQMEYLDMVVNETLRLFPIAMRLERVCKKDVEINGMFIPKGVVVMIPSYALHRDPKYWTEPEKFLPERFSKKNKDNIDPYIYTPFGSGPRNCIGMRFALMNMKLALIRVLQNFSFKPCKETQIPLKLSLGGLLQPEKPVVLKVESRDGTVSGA
A short description of data set [9]: AUC in rat at 10 mg/kg, po after 6 hrs. Conditions: plasma. Further details: time < 6 hr, dose 10 mg/kg, route oral. Format: ADME, organism-based. Put shortly: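 Rats were dosed orally at 10 mpk in 20% HPBCD. AUC was measured over 6 h by the cassette-accelerated rapid rat screen (CARRS).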
A short description of data set [10]: Drug level in rat brain at 10 mg/kg, po after 6 hrs. It is filed as ADME, organism-based. Further details: dose 10 mg/kg, route oral. Conditions: read-out: Drug uptake.
Data set [11] in a line: Ratio of drug level in brain to plasma in rat at 10 mg/kg, po. It is filed as ADME, organism-based. More on the design: dose 10 mg/kg, route oral.
For data set [12], the target named is Voltage-gated inwardly rectifying potassium channel KCNH2 (Homo sapiens, UniProt Q12809). Nature of the data set: Inhibition of human ERG at 30 uM.
Voltage-gated inwardly rectifying potassium channel KCNH2, sequence (Q12809 whole entry): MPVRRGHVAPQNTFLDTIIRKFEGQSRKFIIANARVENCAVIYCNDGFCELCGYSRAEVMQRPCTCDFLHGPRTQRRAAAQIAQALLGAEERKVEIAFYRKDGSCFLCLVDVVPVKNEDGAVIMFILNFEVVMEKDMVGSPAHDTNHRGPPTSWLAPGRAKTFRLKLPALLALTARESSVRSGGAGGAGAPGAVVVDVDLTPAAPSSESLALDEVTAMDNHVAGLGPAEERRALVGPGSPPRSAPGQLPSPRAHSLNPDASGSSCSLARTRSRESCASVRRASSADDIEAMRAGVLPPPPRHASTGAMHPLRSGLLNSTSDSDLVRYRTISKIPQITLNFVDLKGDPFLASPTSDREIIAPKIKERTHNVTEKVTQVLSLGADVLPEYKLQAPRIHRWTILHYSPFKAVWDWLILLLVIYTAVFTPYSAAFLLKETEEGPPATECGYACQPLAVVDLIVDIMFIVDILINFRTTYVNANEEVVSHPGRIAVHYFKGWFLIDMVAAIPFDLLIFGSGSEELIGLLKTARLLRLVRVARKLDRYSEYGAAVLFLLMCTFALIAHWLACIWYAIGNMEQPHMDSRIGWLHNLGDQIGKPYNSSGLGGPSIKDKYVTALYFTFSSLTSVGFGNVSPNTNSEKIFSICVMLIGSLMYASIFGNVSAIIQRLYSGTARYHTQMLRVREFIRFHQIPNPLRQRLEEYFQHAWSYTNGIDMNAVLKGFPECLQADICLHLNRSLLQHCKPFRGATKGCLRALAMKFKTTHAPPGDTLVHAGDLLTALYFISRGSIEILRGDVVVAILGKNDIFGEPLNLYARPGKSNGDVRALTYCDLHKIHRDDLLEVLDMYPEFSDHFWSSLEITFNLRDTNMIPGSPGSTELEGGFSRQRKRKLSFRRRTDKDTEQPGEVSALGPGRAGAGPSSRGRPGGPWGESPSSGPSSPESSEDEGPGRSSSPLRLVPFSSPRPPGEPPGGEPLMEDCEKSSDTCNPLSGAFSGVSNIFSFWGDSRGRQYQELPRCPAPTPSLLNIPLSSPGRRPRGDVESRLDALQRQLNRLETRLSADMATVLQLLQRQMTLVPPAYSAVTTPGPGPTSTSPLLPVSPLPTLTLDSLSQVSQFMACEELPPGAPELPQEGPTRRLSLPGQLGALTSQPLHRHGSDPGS
The species entered for data set [13] is Homo sapiens. Nature of the data set: Protein binding in human plasma. Particulars: read-out: PPB (converted).

Each structure is given as a SMILES string. pIC50: −log10 of the molar value. Activity calls are given as the source filed them. The calls are words filed in the database; no cut-off is given here.

As to `O=S(=O)(NC[C@@H]1CCC[C@@]2(S(=O)(=O)c3ccc(Cl)cc3)c3c(F)ccc(F)c3OC[C@@H]12)C(F)(F)F`, the pIC50 in [1] is 7.92; in data set [2], 8.05; in [3] it was 7.74. For the same compound, the inhibition in vivo at 10 mg/kg in data set [4] came out at 86%; in [5], 48%.

Regarding `CS(=O)(=O)NC[C@@H]1CCC[C@@]2(S(=O)(=O)c3ccc(C(F)(F)F)cc3)c3c(F)ccc(F)c3OC[C@@H]12`, the values for the pIC50 in [1], in [2] and in data set [3] were 7.89, 8.44 and 7.92, respectively. In addition, the Papp in data set [6] is 42.1 ×10⁻⁶ cm/s. The outcome in data set [7] was inactive. The compound also had an IC50 in [8] greater than 30000 nM. This compound yielded an AUC at 6 h in data set [9] of 2010 ng·h/mL. In data set [10], the concentration at 6 h is 80 ng/g. For the same compound, in data set [11], the concentration ratio (Kp) was 0.73. Further, in data set [12], the “inhibition (INH)” value is reported as “Not Active”. Also, the fraction unbound in data set [13] was 0.019.

As to `O=S(=O)(NC[C@@H]1CCC[C@@]2(S(=O)(=O)c3ccc(C(F)(F)F)cc3)c3c(F)ccc(F)c3OC[C@@H]12)C(F)(F)F`, the results for the pIC50 in data set [1], in data set [2] and in data set [3] were 7.38, 7.73 and 7.39, respectively. In [6], the Papp came to 23 ×10⁻⁶ cm/s. For the same compound, the outcome in data set [7] was inactive. Further, the IC50 in data set [8] was greater than 30000 nM. The AUC at 6 h in data set [9] was found to be 702 ng·h/mL. The concentration at 6 h in data set [10] amounted to 91 ng/g. Moreover, in [11], the Kp turned out to be 1.01. For the same compound, the inhibition in vivo at 10 mg/kg worked out at 101% in [4] and 71% in [5]. Besides, the “inhibition (INH)” value in data set [12] is reported as “Not Active”. The fraction unbound in [13] is 0.001.
